ChEMBL document CHEMBL4765302, “Design, synthesis and biological evaluation of novel histone deacetylase1/2 (HDAC1/2) and cyclin-dependent Kinase2 (CDK2) dual inhibitors against malignant cancer” (Eur J Med Chem, 2020)
pIC50: −log10 of the molar value.

Assays:
NCI-H460 [1] = assay: Induction of apoptosis in human NCI-H460 cells assessed as viable cells at 2 uM incubated for 48 hrs by annexin V-FITC and PI staining based flow cytometry (reference value: 90.4 %); type: functional; settings: read-out: Activity
A-375 [2] = assay: Induction of apoptosis in human A-375 cells assessed as necrotic cells at 2 uM incubated for 48 hrs by annexin V-FITC and PI staining based flow cytometry (reference value: 0.139 %); type: functional
HepG2 [3] = assay: Antiproliferative activity against human HepG2 cells assessed as reduction in cell growth at 8 uM incubated for 72 hrs by CCK-8 assay relative to control; type: functional
NCI-H460 [4] = assay: Induction of apoptosis in human NCI-H460 cells assessed as necrotic cells at 2 uM incubated for 48 hrs by annexin V-FITC and PI staining based flow cytometry (reference value: 0.632 %); type: functional
HCT-116 [5] = assay: Antiproliferative activity against human HCT-116 cells assessed as reduction in cell growth at 8 uM incubated for 72 hrs by CCK-8 assay relative to control; type: functional
HeLa [6] = assay: Induction of apoptosis in human HeLa cells assessed as viable cells at 2 uM incubated for 48 hrs by annexin V-FITC and PI staining based flow cytometry (reference value: 98.5 %); type: functional; settings: read-out: Activity
HeLa [7] = assay: Induction of apoptosis in human HeLa cells assessed as early apoptotic cells at 2 uM incubated for 48 hrs by annexin V-FITC and PI staining based flow cytometry (reference value: 0.528 %); type: functional
HeLa [8] = assay: Induction of apoptosis in human HeLa cells assessed as late apoptotic cells at 2 uM incubated for 48 hrs by annexin V-FITC and PI staining based flow cytometry (reference value: 0.870 %); type: functional
HepG2 [9] = assay: Antiproliferative activity against human HepG2 cells assessed as reduction in cell growth incubated for 72 hrs by CCK-8 assay; type: functional, cell-based; settings: HepG2, 72 h
Method in brief: (§1)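 IC50 by CCK-8 assay across five solid-tumour lines (HCT116, HepG2, H460, HeLa, A375). Run only for compounds chosen after the single-concentration screen, with CS055 and roscovitine as references.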

NCI-H460 [10] = assay: Antiproliferative activity against human H460 cells assessed as reduction in cell growth at 8 uM incubated for 72 hrs by CCK-8 assay relative to control; type: functional
NCI-H460 [11] = assay: Induction of apoptosis in human NCI-H460 cells assessed as late apoptotic cells at 2 uM incubated for 48 hrs by annexin V-FITC and PI staining based flow cytometry (reference value: 6.11 %); type: functional
HeLa [12] = assay: Antiproliferative activity against human HeLa cells assessed as reduction in cell growth incubated for 72 hrs by CCK-8 assay; type: functional, cell-based; method in brief: as §1
HCT-116 [13] = assay: Induction of apoptosis in human HCT-116 cells assessed as viable cells at 2 uM incubated for 48 hrs by annexin V-FITC and PI staining based flow cytometry (reference value: 93.9 %); type: functional; settings: read-out: Activity
HCT-116 [14] = assay: Induction of apoptosis in human HCT-116 cells assessed as necrotic cells at 2 uM incubated for 48 hrs by annexin V-FITC and PI staining based flow cytometry (reference value: 0.124 %); type: functional
NCI-H460 [15] = assay: Antiproliferative activity against human H460 cells assessed as reduction in cell growth at 2 uM incubated for 72 hrs by CCK-8 assay relative to control; type: functional
HeLa [16] = assay: Induction of apoptosis in human HeLa cells assessed as necrotic cells at 2 uM incubated for 48 hrs by annexin V-FITC and PI staining based flow cytometry (reference value: 0.124 %); type: functional
A-375 [17] = assay: Induction of apoptosis in human A-375 cells assessed as early apoptotic cells at 2 uM incubated for 48 hrs by annexin V-FITC and PI staining based flow cytometry (reference value: 1.34 %); type: functional
NCI-H460 [18] = assay: Antiproliferative activity against human NCI-H460 cells assessed as reduction in cell growth incubated for 72 hrs by CCK-8 assay; type: functional, cell-based; settings: NCI-H460, 72 h; method in brief: as §1
HCT-116 [19] = assay: Induction of apoptosis in human HCT-116 cells assessed as late apoptotic cells at 2 uM incubated for 48 hrs by annexin V-FITC and PI staining based flow cytometry (reference value: 1.88 %); type: functional
HCT-116 [20] = assay: Antiproliferative activity against human HCT-116 cells assessed as reduction in cell growth at 2 uM incubated for 72 hrs by CCK-8 assay relative to control; type: functional
HCT-116 [21] = assay: Antiproliferative activity against human HCT-116 cells assessed as reduction in cell growth incubated for 72 hrs by CCK-8 assay; type: functional, cell-based; settings: HCT-116, 72 h; method in brief: as §1
HCT-116 [22] = assay: Induction of apoptosis in human HCT-116 cells assessed as early apoptotic cells at 2 uM incubated for 48 hrs by annexin V-FITC and PI staining based flow cytometry (reference value: 4.14 %); type: functional
A-375 [23] = assay: Induction of apoptosis in human A-375 cells assessed as late apoptotic cells at 2 uM incubated for 48 hrs by annexin V-FITC and PI staining based flow cytometry (reference value: 2.24 %); type: functional
HepG2 [24] = assay: Antiproliferative activity against human HepG2 cells assessed as reduction in cell growth at 2 uM incubated for 72 hrs by CCK-8 assay relative to control; type: functional
Histone deacetylase 2 = Histone deacetylase 2 (Homo sapiens, UniProt Q92769); assay: Inhibition of recombinant human HDAC2 using FLUOR-DE-LYS-Green as substrate incubated for 10 mins followed by substrate addition and measured after 30 mins by fluorescence based assay
Chain of Histone deacetylase 2 (Q92769 whole entry): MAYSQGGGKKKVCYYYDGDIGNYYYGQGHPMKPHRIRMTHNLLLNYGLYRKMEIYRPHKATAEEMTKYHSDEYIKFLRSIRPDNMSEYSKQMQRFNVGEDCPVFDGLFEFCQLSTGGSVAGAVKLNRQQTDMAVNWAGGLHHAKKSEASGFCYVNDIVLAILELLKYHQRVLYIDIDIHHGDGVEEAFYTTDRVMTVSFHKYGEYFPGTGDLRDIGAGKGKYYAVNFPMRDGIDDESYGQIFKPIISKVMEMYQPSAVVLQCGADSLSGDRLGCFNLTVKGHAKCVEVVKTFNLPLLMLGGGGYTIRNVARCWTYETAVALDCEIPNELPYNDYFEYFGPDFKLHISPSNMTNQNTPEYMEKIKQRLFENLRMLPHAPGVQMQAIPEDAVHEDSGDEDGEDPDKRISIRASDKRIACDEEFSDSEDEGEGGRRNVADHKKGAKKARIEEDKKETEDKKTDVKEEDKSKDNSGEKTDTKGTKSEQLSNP
Method in brief: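 IC50 values reported as means of at least two separate determinations, expressed as mean ±SD.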

NCI-H460 [25] = assay: Induction of apoptosis in human NCI-H460 cells assessed as early apoptotic cells at 2 uM incubated for 48 hrs by annexin V-FITC and PI staining based flow cytometry (reference value: 2.88 %); type: functional
A-375 [26] = assay: Antiproliferative activity against human A-375 cells assessed as reduction in cell growth incubated for 72 hrs by CCK-8 assay; type: functional, cell-based; settings: A-375, 72 h; method in brief: as §1
A-375 [27] = assay: Induction of apoptosis in human A-375 cells assessed as viable cells at 2 uM incubated for 48 hrs by annexin V-FITC and PI staining based flow cytometry (reference value: 96.3 %); type: functional; settings: read-out: Activity

Structure (SMILES)	viability at 2 µM (NCI-H460 [1])	Activity (A-375 [2])	inhibition at 8 µM (HepG2 [3])	Activity (NCI-H460 [4])	inhibition at 8 µM (HCT-116 [5])	viability at 2 µM (HeLa [6])	Activity (HeLa [7])	Activity (HeLa [8])	pIC50 (HepG2 [9])	inhibition at 8 µM (NCI-H460 [10])	Activity (NCI-H460 [11])	pIC50 (HeLa [12])	viability at 2 µM (HCT-116 [13])	Activity (HCT-116 [14])	inhibition at 2 µM (NCI-H460 [15])	Activity (HeLa [16])	Activity (A-375 [17])	pIC50 (NCI-H460 [18])	Activity (HCT-116 [19])	inhibition at 2 µM (HCT-116 [20])	other results
Nc1ccc(F)cc1NC(=O)c1ccc(CNC(=O)/C=C/c2cccnc2)cc1	69.6%	1.73%	40.6%	0.543%	73.4%	98.3%	0.555%	1.04%	4.93	38.2%	15.1%	4.96	41.3%	0.985%	1.73%	0.103%	14.2%	4.87	3.12%	65.7%	pIC50 (HCT-116 [21]): 5.83; Activity (HCT-116 [22]): 54.6%; Activity (A-375 [23]): 49.5%; inhibition at 2 µM (HepG2 [24]): 8.36%; pIC50 (Histone deacetylase 2): 7.18; Activity (NCI-H460 [25]): 14.7%; pIC50 (A-375 [26]): 5.17; viability at 2 µM (A-375 [27]): 34.5%
CC[C@H](CO)Nc1nc(NCc2ccccc2)c2ncn(C(C)C)c2n1 [SELICICLIB]	47%	0.189%	22.1%	3.09%	29.1%	88.4%	4.04%	7.16%	5.07	15.6%	36%	4.95	11.6%	0.24%	7.73%	0.424%	7.03%	4.92	4.24%	23.5%	pIC50 (HCT-116 [21]): 5.17; Activity (HCT-116 [22]): 83.9%; Activity (A-375 [23]): 42.3%; inhibition at 2 µM (HepG2 [24]): 12%; Activity (NCI-H460 [25]): 14%; pIC50 (A-375 [26]): 4.93; viability at 2 µM (A-375 [27]): 50.5%
